Results: ChEMBL document CHEMBL1122745, “In the search for new anticancer drugs. 9. Synthesis and anticancer activity of spin-labeled analogues of N,N:N',N':N",N"-Tri-1,2-ethanediylphosphoric triamide and N,N:N',N':N",N"-tri-1,2-ethanediylphosphorothioic triamide” (1984)
“And” between values parts separate entries of the source, which are not always exact repeats. Identical values can stand only once.

What was measured:
Mus musculus [1] = experiment: In vivo evaluation of 30 day survival against P388 lymphocytic leukemia in CD2F1 male mice at dose mg/kg; out of 6 mice; format: functional
In short: (§1)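 CD2F1 (CDF1) male mice transplanted with 10⁶ P388 lymphocytic leukemia cells, then dosed intraperitoneally once daily for 9 days starting after the day of transplantation. Groups of 6 mice. Read-out is the number of mice alive at 30 days over the total per group.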

Mus musculus [2] = experiment: In vivo evaluation of percent increase in life span (ILS) against P388 lymphocytic leukemia in infected CD2F1 male mice and at 3 dose mg/kg; format: functional
In short: (§2)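 P388 lymphocytic leukemia (10⁶ cells) transplanted into male CD2F1 (CDF1) mice, with intraperitoneal treatment once daily for 9 days following the day of transplantation. Groups of 6. Survival days of treated (T) and control (C) mice were compared, and %ILS was calculated as [(T−C)/C]100.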

Mus musculus [3] = experiment: In vivo evaluation of percent increase in life span (ILS) against P388 lymphocytic leukemia in infected CD2F1 male mice and at 6 dose mg/kg; format: functional; in short: as §2
Mus musculus [4] = experiment: (§3) In vivo evaluation of 30 day survival against P388 lymphocytic leukemia in CD2F1 male mice at dose 160 mg/kg; out of 6 mice; format: functional, organism-based; design: dose 160 mg/kg; in short: as §1
Mus musculus [5] = experiment: (§4) In vivo evaluation of 30 day survival against P388 lymphocytic leukemia in CD2F1 male mice at dose 20 mg/kg; out of 6 mice; format: functional; in short: as §1
Mus musculus [6] = experiment: (§5) In vivo evaluation of 30 day survival against P388 lymphocytic leukemia in CD2F1 male mice at dose 40 mg/kg; out of 6 mice; format: functional, organism-based; design: dose 40 mg/kg; in short: as §1
Mus musculus [7] = experiment: (§6) In vivo evaluation of 30 day survival against P388 lymphocytic leukemia in CD2F1 male mice at dose 80 mg/kg; out of 6 mice; format: functional, organism-based; design: dose 80 mg/kg; in short: as §1
Mus musculus [8] = experiment: In vivo evaluation of percent increase in life span (ILS) against P388 lymphocytic leukemia in infected CD2F1 male mice and at 160 dose mg/kg; format: functional; in short: as §2
Mus musculus [9] = experiment: In vivo evaluation of percent increase in life span (ILS) against P388 lymphocytic leukemia in infected CD2F1 male mice and at 40 dose mg/kg; format: functional; in short: as §2
Mus musculus [10] = experiment: (§7) In vivo evaluation of percent increase in life span (ILS) against P388 lymphocytic leukemia in infected CD2F1 male mice and at 80 dose mg/kg; format: functional, organism-based; in short: as §2
Mus musculus [11] = experiment: In vivo evaluation of 30 day survival against P388 lymphocytic leukemia in CD2F1 male mice at dose 10 mg/kg; out of 6 mice; format: functional; in short: as §1
Mus musculus [12] = experiment: (§8) In vivo evaluation of 30 day survival against P388 lymphocytic leukemia in CD2F1 male mice at dose 15 mg/kg; out of 6 mice; format: functional; in short: as §1
Mus musculus [13] = experiment: In vivo evaluation of percent increase in life span (ILS) against P388 lymphocytic leukemia in infected CD2F1 male mice and at 10 dose mg/kg; format: functional; in short: as §2
Mus musculus [14] = experiment: In vivo evaluation of percent increase in life span (ILS) against P388 lymphocytic leukemia in infected CD2F1 male mice and at 15 dose mg/kg; format: functional; in short: as §2
Mus musculus [15] = experiment: as §8; format: functional; in short: as §1; remark: listed apart in the source
Mus musculus [16] = experiment: In vivo evaluation of percent increase in life span (ILS) against P388 lymphocytic leukemia in infected CD2F1 male mice and at dose; format: functional; in short: as §2
Mus musculus [17] = experiment: In vivo evaluation of percent increase in life span (ILS) against P388 lymphocytic leukemia in infected CD2F1 male mice and at 30 dose mg/kg; format: functional; in short: as §2
Mus musculus [18] = experiment: In vivo evaluation of 30 day survival against P388 lymphocytic leukemia in CD2F1 male mice at dose 30 mg/kg; out of 6 mice; format: functional; in short: as §1
Mus musculus [19] = experiment: as §4; format: functional, organism-based; design: dose 20 mg/kg; in short: as §1
Mus musculus [20] = experiment: as §4; format: functional; in short: as §1; remark: listed apart in the source
Mus musculus [21] = experiment: In vivo evaluation of 30 day survival against P388 lymphocytic leukemia in CD2F1 male mice at dose 25 mg/kg; out of 6 mice; format: functional; in short: as §1
Mus musculus [22] = experiment: In vivo evaluation of percent increase in life span (ILS) against P388 lymphocytic leukemia in infected CD2F1 male mice and at 20 dose mg/kg; format: functional; in short: as §2
Mus musculus [23] = experiment: In vivo evaluation of percent increase in life span (ILS) against P388 lymphocytic leukemia in infected CD2F1 male mice and at 25 dose mg/kg; format: functional; in short: as §2
Mus musculus [24] = experiment: as §6; format: functional; in short: as §1
Mus musculus [25] = experiment: as §3; format: functional; in short: as §1
Mus musculus [26] = experiment: as §7; format: functional; in short: as §2
Mus musculus [27] = experiment: In vivo evaluation of 30 day survival against P388 lymphocytic leukemia in CD2F1 male mice at dose 7.5 mg/kg; out of 6 mice; format: functional; in short: as §1
Mus musculus [28] = experiment: In vivo evaluation of 30 day survival against P388 lymphocytic leukemia in CD2F1 male mice at dose 6 mg/kg; out of 6 mice; format: functional; in short: as §1
Mus musculus [29] = experiment: In vivo evaluation of percent increase in life span (ILS) against P388 lymphocytic leukemia in infected CD2F1 male mice and at 12 dose mg/kg; format: functional; in short: as §2
Mus musculus [30] = experiment: In vivo evaluation of 30 day survival against P388 lymphocytic leukemia in CD2F1 male mice at dose 12 mg/kg; out of 6 mice; format: functional; in short: as §1
Mus musculus [31] = experiment: In vivo evaluation of percent increase in life span (ILS) against P388 lymphocytic leukemia in infected CD2F1 male mice and at dose mg/kg; format: functional; in short: as §2
Mus musculus [32] = experiment: as §5; format: functional; in short: as §1

S=P(N1CC1)(N1CC1)N1CC1 [THIOTEPA]
30 day survival / total (Mus musculus [1]): 0
ILS (Mus musculus [2]): 83%
ILS (Mus musculus [3]): 141%

CC1(C)CC(OP(=S)(NCCCl)NCCCl)CC(C)(C)N1[O]
30 day survival / total (Mus musculus [4]): 0
30 day survival / total (Mus musculus [5]): 0
30 day survival / total (Mus musculus [6]): 0
30 day survival / total (Mus musculus [7]): 0
ILS (Mus musculus [8]): 44%
ILS (Mus musculus [9]): 17% and 13%
ILS (Mus musculus [10]): 30%

CC1(C)CC(OP(=O)(N2CC2)N2CC2)CC(C)(C)N1[O]
30 day survival / total (Mus musculus [11]): 0
30 day survival / total (Mus musculus [12]): 0
ILS (Mus musculus [13]): 29%
ILS (Mus musculus [14]): 5%

CC1(C)CC(OP(=O)(N2CC2)N2CC2)CC(C)(C)N1O
30 day survival / total (Mus musculus [15]): 0
30 day survival / total (Mus musculus [11]): 0
ILS (Mus musculus [16]): -2% and 23%

CC1(C)CC(OC(=O)NP(=O)(N2CC2)N2CC2)CC(C)(C)N1[O]
ILS (Mus musculus [14]): 42%
ILS (Mus musculus [17]): 81%

CC1(C)CC(NP(=S)(N2CC2)N2CC2)CC(C)(C)N1O
30 day survival / total (Mus musculus [15]): 0
30 day survival / total (Mus musculus [11]): 0
ILS (Mus musculus [13]): 25%
ILS (Mus musculus [14]): 34%

CN(C1CC(C)(C)NC(C)(C)C1)P(=S)(N1CC1)N1CC1
30 day survival / total (Mus musculus [15]): 0
30 day survival / total (Mus musculus [11]): 0
ILS (Mus musculus [13]): 20%
ILS (Mus musculus [14]): 33%

CC1(C)CC(OC(=O)NP(=O)(N2CC2)N2CC2)CC(C)(C)N1O
30 day survival / total (Mus musculus [15]): 0
30 day survival / total (Mus musculus [18]): 0
ILS (Mus musculus [14]): 25%
ILS (Mus musculus [17]): 48%

CN(C1CC(C)(C)N([O])C(C)(C)C1)P(=S)(NCCCl)N1CC1 (centres undefined)
30 day survival / total (Mus musculus [12]): 0
30 day survival / total (Mus musculus [19]): 0
ILS (Mus musculus [13]): 13%
ILS (Mus musculus [14]): 20%

CC1(C)CC(NP(=S)(N2CC2)N2CC2)CC(C)(C)N1[O]
30 day survival / total (Mus musculus [11]): 0
30 day survival / total (Mus musculus [20]): 0
30 day survival / total (Mus musculus [21]): 0
ILS (Mus musculus [13]): 34%
ILS (Mus musculus [22]): 52%
ILS (Mus musculus [23]): 96%

CC1(C)CC(OP(=S)(NCCCl)NCCCl)CC(C)(C)N1O
30 day survival / total (Mus musculus [24]): 0
30 day survival / total (Mus musculus [25]): 0
ILS (Mus musculus [8]): 33%
ILS (Mus musculus [26]): 15%

CC1(C)CC(OP(=S)(N2CC2)N2CC2)CC(C)(C)N1O
30 day survival / total (Mus musculus [15]): 0
30 day survival / total (Mus musculus [20]): 0
30 day survival / total (Mus musculus [27]): 0

CN(C1CC(C)(C)N(O)C(C)(C)C1)P(=S)(N1CC1)N1CC1
30 day survival / total (Mus musculus [15]): 0
30 day survival / total (Mus musculus [20]): 0
ILS (Mus musculus [22]): 4%

CC1(C)CC(OP(=S)(N2CC2)N2CC2)CC(C)(C)N1[O]
30 day survival / total (Mus musculus [15]): 0
30 day survival / total (Mus musculus [28]): 0
ILS (Mus musculus [29]): 103%
ILS (Mus musculus [14]): -8%
ILS (Mus musculus [3]): 45%
30 day survival / total (Mus musculus [30]): 1

CN(C1CC(C)(C)N([O])C(C)(C)C1)P(=S)(N1CC1)N1CC1
30 day survival / total (Mus musculus [12]): 0
30 day survival / total (Mus musculus [5]): 0
ILS (Mus musculus [31]): 27% and 16%

CC1(C)CC(NP(=S)(N2CC2)N2CC2)CC(C)(C)N1
30 day survival / total (Mus musculus [32]): 0
30 day survival / total (Mus musculus [18]): 0
ILS (Mus musculus [17]): 41%
ILS (Mus musculus [9]): 88%
